From the array DNA melting data of Ke et al. (doi:10.1101/2024.01.08.574731)

How the values were obtained:
[1] = folding enthalpy; higher = less favourable; fluorescence melt of hairpins on a sequencing array, two-state fit; conditions: sodium 0.088 M
Procedure, shortened: (§1)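 On a sequenced MiSeq flow cell, library hairpins with annealed Cy3 and quencher oligos were imaged for Cy3 fluorescence in 2.5 °C steps up to 60 °C, in 50 mM Na-HEPES pH 8.0, 25 mM NaCl. Normalisation used pre-quench Cy3 and control constructs. Bootstrapped two-state fits gave melting temperature and folding enthalpy, combined by inverse variance across four replicates and with fitted temperatures raised by 9.35 °C to match UV melts.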

[2] = melting temperature; fluorescence melt of hairpins on a sequencing array, two-state fit, raised by 9.35 °C to match UV melts; conditions: sodium 0.088 M
Procedure, shortened: as §1

Sequence | folding enthalpy [1] [kcal/mol] | Tm [2] [°C]
GCCCACGAAAGTGCAGGC ((((((....)))..))) | -28.1 | 50.1
GCCCACGAAAGTGCTGGC ((((((....)))..))) | -18.9 | 47.4
GCCCACGAAAGTGGCGGC ((((((....)))..))) | -14 | 57.6
GCCCACGAAAGTGGTGGC ((((((....)))..))) | -13.8 | 55.4
GCCCACGGAAACACGGGC ((((..(....)..)))) | -24.4 | 46.5
GCCCACGGAAACGCGGAC (.((.((....)).)).) | -18.4 | 32.8
GCCCAGCGAAAGCAAGGC (((..((....))..))) | -18.5 | 56.9
GCCCAGCGAAAGCCCGGC (((..((....))..))) | -15.6 | 47.1
GCCCAGCGAAAGCGAGGC (((..((....))..))) | -20.6 | 62.7
GCCCAGCGAAAGCGGAGC ((.(.((....)).).)) | -12.7 | 53.1
GCCCAGCGAAAGCTTCGC ((..(((....)))..)) | -6.41 | 40.3
GCCCAGGCGAAAGCCGGC (((..(((....)))))) | -10.1 | 62
GCCCAGGGAAACCCGGGC ((((.((....)).)))) | -37.4 | 57.8
GCCCAGGGAAACCTGGAC (.(((((....))))).) | -13.4 | 49.4
GCCCAGGGAAACTTGGGC (((((.(....).))))) | -36.8 | 56.5
GCCCATCCGAAAGGAGGC (((..(((....)))))) | -14.3 | 44.5
GCCCATCGAAAGATCGGC (((.(((....))).))) | -33.6 | 44.5
GCCCATGGAAACACGGGC ((((.((....)).)))) | -43 | 49.4
GCCCATGGAAACATAGGC (((.(((....))).))) | -28.1 | 38.3

Sequence | folding enthalpy [1] [kcal/mol] | Tm [2] [°C]
GCCCCACGAAAGTGAGGC (((.(((....))).))) | -37.8 | 55.8
GCCCCAGGAAACCAGGGC ((((..(....)..)))) | -23.4 | 45.6
GCCCCAGGAAACTGGAGC ((.((((....)))).)) | -25.3 | 46.7
GCCCCCCGAAAGGGCGGC (((.(((....))).))) | -32.6 | 60.2
GCCCCCGGAAACGAGGGC ((((.((....)).)))) | -28.1 | 56
GCCCCCGGAAACGGGGAC (.(((((....))))).) | -11.4 | 53.2
GCCCCCTCGAAAGAGGGC (((..(((....)))))) | -6 | 37.6
GCCCCGCGAAAGCAAGGC (((..((....))..))) | -16.2 | 46.5
GCCCCGCGAAAGCAGCGC ((.(.((....)).).)) | -14.2 | 39.7
GCCCCGCGAAAGCCCGGC (((..((....))..))) | -14.7 | 38.9
GCCCCGCGAAAGCCTGGC (((..((....))..))) | -17 | 39.5
GCCCCGCGAAAGCTAGGC (((..((....))..))) | -18.7 | 45
GCCCCGCGAAAGCTCGGC (((..((....))..))) | -20.3 | 38.8
GCCCCGGGAAACCGGAGC ((.((((....)))).)) | -22.7 | 56.1
GCCCCTCGAAAGAGAGGC (((.(((....))).))) | -31.4 | 52.8
GCCCCTCGAAAGAGGGC (((.(((....)))))) | -13 | 61.5
GCCCCTTCGAAAGAAGGC (((..(((....)))))) | -8.55 | 37
GCCCGAACGAAAGTTGGC (((..(((....)))))) | -19.2 | 42.6
